ChEMBL document CHEMBL1122702, “Radiohalogen-labeled imaging agents. 3. Compounds for measurement of brain blood flow by emission tomography” (J Med Chem, 1984)

What was measured:
Type in all cases: ADME, organism-based
Rattus norvegicus [1] = species: Rattus norvegicus; assay: Ratio of distribution of the [131I]-labeled compound at 5 min in rat brain over uptake in blood
Method in brief: (§1)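 Male Sprague-Dawley rats (200–300 g, fed ad libitum), ether-anesthetized, got a tail-vein bolus of 0.2 mL saline containing 10–20 μCi 131I compound and were decapitated at the stated time. Organs were weighed and gamma-counted against a serially diluted external standard. Organ/blood ratio was calculated from % dose per gram of organ. Animal numbers per time point were 1–4.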

Rattus norvegicus [2] = species: Rattus norvegicus; assay: Ratio of distribution of the [131I]-labeled compound at 5 min in rat liver over uptake in blood; settings: other tissue; method in brief: as §1
Rattus norvegicus [3] = species: Rattus norvegicus; assay: The uptake of the 131 I-labeled compound at 5 min was evaluated in rat kidney as Percent of injected dose per gram in the organ; settings: in vivo
Method in brief: (§2)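 Male Sprague-Dawley rats (200–300 g, free access to food and water), lightly ether-anesthetized and restrained, received a 0.2 mL saline tail-vein bolus of 10–20 μCi 131I-labeled compound. They were decapitated at the stated time, and organs were excised, weighed and gamma-counted. Percent injected dose was determined against a calibrated external standard made by serial dilution of the injectate. n = 1–4 rats.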

Rattus norvegicus [4] = species: Rattus norvegicus; assay: The uptake of the 131 I-labeled compound at 30 min was evaluated in rat kidney as Percent of injected dose per gram in the organ; settings: in vivo, 0.5 h; method in brief: as §2
Rattus norvegicus [5] = species: Rattus norvegicus; assay: The uptake of the 131 I-labeled compound at 30 min was evaluated in rat liver as Percent of injected dose in the total organ; settings: in vivo, 0.5 h; method in brief: as §2
Rattus norvegicus [6] = species: Rattus norvegicus; assay: The uptake of the 131 I-labeled compound at 30 min was evaluated in rat brain as Percent of injected dose in the total organ; settings: in vivo, 0.5 h; method in brief: as §2
Rattus norvegicus [7] = species: Rattus norvegicus; assay: The uptake of the 131 I-labeled compound at 5 min was evaluated in rat heart as Percent of injected dose in the total organ; settings: in vivo; method in brief: as §2
Rattus norvegicus [8] = species: Rattus norvegicus; assay: The uptake of the 131 I-labeled compound at 5 min was evaluated in rat lung as Percent of injected dose per gram in the organ; settings: in vivo; method in brief: as §2
Rattus norvegicus [9] = species: Rattus norvegicus; assay: The uptake of the 131 I-labeled compound at 5 min was evaluated in rat blood as Percent of injected dose per gram in the organ; settings: in vivo; method in brief: as §2
Rattus norvegicus [10] = species: Rattus norvegicus; assay: The uptake of the 131 I-labeled compound at 5 min was evaluated in rat liver as Percent of injected dose in the total organ; settings: in vivo; method in brief: as §2
Rattus norvegicus [11] = species: Rattus norvegicus; assay: The uptake of the 131 I-labeled compound at 30 min was evaluated in rat heart as Percent of injected dose per gram in the organ; settings: in vivo, 0.5 h; method in brief: as §2
Rattus norvegicus [12] = species: Rattus norvegicus; assay: The uptake of the 131 I-labeled compound at 30 min was evaluated in rat heart as Percent of injected dose in the total organ; settings: in vivo, 0.5 h; method in brief: as §2
Rattus norvegicus [13] = species: Rattus norvegicus; assay: Ratio of distribution of the [131I]-labeled compound at 30 min in rat lung over uptake in blood; settings: other tissue, 0.5 h; method in brief: as §1
Rattus norvegicus [14] = species: Rattus norvegicus; assay: The uptake of the 131 I-labeled compound at 5 min was evaluated in rat brain as Percent of injected dose in the total organ; settings: in vivo; method in brief: as §2
Rattus norvegicus [15] = species: Rattus norvegicus; assay: The uptake of the 131 I-labeled compound at 5 min was evaluated in rat kidney as Percent of injected dose in the total organ; settings: in vivo; method in brief: as §2
Rattus norvegicus [16] = species: Rattus norvegicus; assay: The uptake of the 131 I-labeled compound at 30 min was evaluated in rat liver as Percent of injected dose per gram in the organ; settings: in vivo, 0.5 h; method in brief: as §2
Rattus norvegicus [17] = species: Rattus norvegicus; assay: Ratio of distribution of the [131I]-labeled compound at 30 min in rat brain over uptake in blood; settings: 0.5 h; method in brief: as §1
Rattus norvegicus [18] = species: Rattus norvegicus; assay: The uptake of the 131 I-labeled compound at 30 min was evaluated in rat lung as Percent of injected dose per gram in the organ; settings: in vivo, 0.5 h; method in brief: as §2
Rattus norvegicus [19] = species: Rattus norvegicus; assay: The uptake of the 131 I-labeled compound at 30 min was evaluated in rat blood as Percent of injected dose per gram in the organ; settings: in vivo, 0.5 h; method in brief: as §2
Rattus norvegicus [20] = species: Rattus norvegicus; assay: The uptake of the 131 I-labeled compound at 5 min was evaluated in rat brain as Percent of injected dose per gram in the organ; settings: in vivo; method in brief: as §2
Rattus norvegicus [21] = species: Rattus norvegicus; assay: The uptake of the 131 I-labeled compound at 5 min was evaluated in rat liver as Percent of injected dose per gram in the organ; settings: in vivo; method in brief: as §2
Rattus norvegicus [22] = species: Rattus norvegicus; assay: Ratio of distribution of the [131I]-labeled compound at 30 min in rat kidney over uptake in blood; settings: other tissue, 0.5 h; method in brief: as §1
Rattus norvegicus [23] = species: Rattus norvegicus; assay: Ratio of distribution of the [131I]-labeled compound at 5 min in rat kidney over uptake in blood; settings: other tissue; method in brief: as §1
Rattus norvegicus [24] = species: Rattus norvegicus; assay: The uptake of the 131 I-labeled compound at 30 min was evaluated in rat kidney as Percent of injected dose in the total organ; settings: in vivo, 0.5 h; method in brief: as §2
Rattus norvegicus [25] = species: Rattus norvegicus; assay: Ratio of distribution of the [131I]-labeled compound at 30 min in rat heart over uptake in blood; settings: other tissue, 0.5 h; method in brief: as §1
Rattus norvegicus [26] = species: Rattus norvegicus; assay: Ratio of distribution of the [131I]-labeled compound at 5 min in rat heart over uptake in blood; settings: other tissue; method in brief: as §1
Rattus norvegicus [27] = species: Rattus norvegicus; assay: Ratio of distribution of the [131I]-labeled compound at 30 min in rat liver over uptake in blood; settings: other tissue, 0.5 h; method in brief: as §1
Rattus norvegicus [28] = species: Rattus norvegicus; assay: The uptake of the 131 I-labeled compound at 5 min was evaluated in rat heart as Percent of injected dose per gram in the organ; settings: in vivo; method in brief: as §2
Rattus norvegicus [29] = species: Rattus norvegicus; assay: The uptake of the 131 I-labeled compound at 30 min was evaluated in rat brain as Percent of injected dose per gram in the organ; settings: in vivo, 0.5 h; method in brief: as §2
Rattus norvegicus [30] = species: Rattus norvegicus; assay: Ratio of distribution of the [131I]-labeled compound at 5 min in rat lung over uptake in blood; settings: other tissue; method in brief: as §1

SMILES	Ratio (Rattus norvegicus [1])	Ratio (Rattus norvegicus [2])	Dose (Rattus norvegicus [3]) [%]	Dose (Rattus norvegicus [4]) [%]	Dose (Rattus norvegicus [5]) [%]	Dose (Rattus norvegicus [6]) [%]	Dose (Rattus norvegicus [7]) [%]	Dose (Rattus norvegicus [8]) [%]	Dose (Rattus norvegicus [9]) [%]	Dose (Rattus norvegicus [10]) [%]	Dose (Rattus norvegicus [11]) [%]	Dose (Rattus norvegicus [12]) [%]	Ratio (Rattus norvegicus [13])	Dose (Rattus norvegicus [14]) [%]	Dose (Rattus norvegicus [15]) [%]	Dose (Rattus norvegicus [16]) [%]	Ratio (Rattus norvegicus [17])	Dose (Rattus norvegicus [18]) [%]	Dose (Rattus norvegicus [19]) [%]	Dose (Rattus norvegicus [20]) [%]	further results
CCCCCCCCCCCCNC(C)Cc1cc(OC)c(I)cc1OC (stereo not given)	0.1	2.5	0.58	0.22	7.9	0.046	1	6.1	0.48	17	0.19	0.27	8.1	0.084	1.8	0.53	0.14	1.3	0.16	0.047	Dose (Rattus norvegicus [21]): 1.2%; Ratio (Rattus norvegicus [22]): 1.4; Ratio (Rattus norvegicus [23]): 1.2; Dose (Rattus norvegicus [24]): 0.69%; Ratio (Rattus norvegicus [25]): 1.2; Ratio (Rattus norvegicus [26]): 1.2; Ratio (Rattus norvegicus [27]): 3.3; Dose (Rattus norvegicus [28]): 0.6%; Dose (Rattus norvegicus [29]): 0.022%; Ratio (Rattus norvegicus [30]): 13
COc1cc(CC(C)NO)c(OC)cc1I (stereo not given)	3.6	9.5	1.4	1.2	6.6	1.2	0.8	2	0.19	8.6	0.3	0.24	21	1.2	2.5	0.72	3.9	3.3	0.16	0.69	Dose (Rattus norvegicus [21]): 1.5%; Ratio (Rattus norvegicus [22]): 7.5; Ratio (Rattus norvegicus [23]): 6.8; Dose (Rattus norvegicus [24]): 2.1%; Ratio (Rattus norvegicus [25]): 1.9; Ratio (Rattus norvegicus [26]): 3.6; Ratio (Rattus norvegicus [27]): 4.5; Dose (Rattus norvegicus [28]): 0.66%; Dose (Rattus norvegicus [29]): 0.63%; Ratio (Rattus norvegicus [30]): 12
